Glyco luc inh – N-linked glycosylation inhibition | D54 ERlucT glycosylation luciferase reporter, 24 h; percent of 100 nM tunicamycin response | reporter increase, % at 12.5 µM | 360,000 tested, 0.23% active | AID 588692;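 active means mean luciferase reporter signal, scaled so untreated is 0 and the glycosylation-blocking control 100, at or above a set limit in every replicate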;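 further: luciferase carries N-glycosylation sites so blocking glycosylation raises the light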
Arr AP2 block – inhibitors of human beta-arrestin and AP2 interaction; AID 504490; inhibition, % at 10 µM; FITC-arrestin peptide / GST-AP2 beads, flow cytometry; AP2 beta2 appendage carries R879A mutation; 340,000 tested, 0.31% active;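 active means inhibition above a set limit, near 3 SD of compounds lacking own fluorescence, cut at about 54% in these data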
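System: GST-AP2 R879A glutathione beads. Medium: PBS with 0.05% Tween 20 and 0.1% BSA. Also added: FITC-arrestin peptide, 50 nM. Incubation: 12 min plus 1 h, RT. Measured by: high-throughput flow cytometry of beads, ex 488, em 535 nm. Evaluation: percent drop in bead-associated FITC signal.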
Env fusion inh – inhibitors of HIV Env-mediated cell fusion; HeLa-JRFL Env/CEM21 cell fusion, luciferase; inhibition, % at 12.3 µM; AID 651610; 360,000 tested, 1.1% active;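 active means mean replicate inhibition score of at least 50 and every replicate individually at or above 50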
Rtt109 Vps75 – blocks Candida albicans Rtt109/Vps75 acetyltransferase activity | purified Rtt109/Vps75, ThioGlo CoA-SH fluorescence, 4 h | inhibition, % at 34.9 µM | 330,000 tested, 0.16% active | AID 540336;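 active means inhibition of at least 50% in every replicate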
Target sequence (Q5AAJ8 whole entry, looked up): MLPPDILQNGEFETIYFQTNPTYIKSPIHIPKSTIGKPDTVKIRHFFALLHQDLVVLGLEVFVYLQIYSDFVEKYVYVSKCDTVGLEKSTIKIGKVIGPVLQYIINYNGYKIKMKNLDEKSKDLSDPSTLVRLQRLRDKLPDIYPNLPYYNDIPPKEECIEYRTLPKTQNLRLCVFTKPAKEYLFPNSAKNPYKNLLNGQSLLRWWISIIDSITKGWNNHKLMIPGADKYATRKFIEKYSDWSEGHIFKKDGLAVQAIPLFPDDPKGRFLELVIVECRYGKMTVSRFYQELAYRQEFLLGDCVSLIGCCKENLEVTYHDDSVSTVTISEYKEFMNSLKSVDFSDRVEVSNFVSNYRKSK
PfHsp90 yeast 2 – inhibits growth of yeast expressing Plasmodium falciparum Hsp90 | AID 504621 | inhibition, % at 9.4 µM | 310,000 tested, 0.32% active | S. cerevisiae expressing PfHsp90, BacTiter-Glo ATP, 48 h; yeast lacking PDR1 and PDR3 efflux regulators;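 active means every replicate shows inhibition above about 80%, whatever the replicate mean, limit read from the data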
PAX8 inh HTS – inhibitors of PAX8 transcriptional activity in RMG-I cells; inhibition, % at 12.6 µM; RMG-I TPO-luciferase reporter, SteadyGlo, 24 h; 360,000 tested, 1.2% active;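 active means mean replicate inhibition at least 60% with every replicate also reaching 60%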;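 further: luciferase light reporting Pax8 driven TPO promoter activity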
A number is an active result; . = inactive; ? = inconclusive; / = no result shown; [ ] = dose if it differs, or a comment. This is a sample that favours compounds with a hit; in the whole collection about 2.3% have one here.

SMILES | Glyco luc inh | Arr AP2 block | Env fusion inh | Rtt109 Vps75 | PfHsp90 yeast 2 | PAX8 inh HTS
CCCCCCCCCCCCCCCCn1cc[n+](C)c1 | . | . | 128 | 95 | 129 | 99
CC1=C/C(=C(/c2cc(C)c(O)c(Br)c2)c2ccccc2S(=O)(=O)O)C=C(Br)C1=O | . | . | . | . | . | 77
Cc1ccc(NC(=O)c2ccc([N+](=O)[O-])s2)cc1S(=O)(=O)N1CCOCC1 | . | . | . | . | . | 101
Cc1cc2ccccc2cc1C(=O)c1ccccc1 | . | . | . | . | . | .
O=C(C[C@H]1CC[C@H]2[C@@H](COC[C@@H](O)CN2Cc2ccc(Oc3ccccc3)cc2)O1)N1CCc2ccccc2C1 | / | / | . | / | / | 105
C[C@H]1CN([C@@H](C)CO)C(=O)CCCn2cc(nn2)CO[C@H]1CN(C)S(=O)(=O)c1cccc(F)c1 | / | / | . | / | / | /
CCCCNC(=O)C1(C)CCC(=O)N1C1CCN(Cc2ccccc2)CC1 (centres undefined) | . | / | 64 | / | / | .
CC(C)CC#Cc1ccc2c(c1)O[C@H](CN(C)CC1CC1)[C@H](C)CN([C@H](C)CO)S2(=O)=O | / | / | . | / | / | /
CCOc1ccc2nc(NC(=O)c3ccco3)sc2c1 | . | . | . | . | . | .
COc1ccc(CN(C)C[C@@H]2OCCCC[C@H](C)Oc3ccc(NC(=O)Nc4ccc(F)cc4)cc3C(=O)N([C@H](C)CO)C[C@@H]2C)cc1 | / | / | . | / | / | .
Nc1ccn(C2OC(COC(=O)C34CC5CC(CC(C5)C3)C4)C(O)C2O)c(=O)n1 (centres undefined) | . | . | 68.0 | . | . | .
COc1cccc(/C=N/NC(=O)c2cc(-c3cccn3C)n[nH]2)c1 | . | . | . | . | . | /
CC(=O)Nc1cc(C(=O)O)ccc1S(=O)(=O)c1ccc(C)cc1 | . | . | . | . | . | /
Cc1noc(C)c1S(=O)(=O)Nc1cccc2c1O[C@H](CN(C)S(=O)(=O)c1c(C)noc1C)[C@H](C)CN([C@@H](C)CO)C2=O | / | / | / | / | / | .
C/C=C/c1cccc(-c2nc(C(=O)NCc3ccc(OC)cc3)cc3c2[C@H](CCO)N([S@@](=O)C(C)(C)C)C3)c1 | / | / | . | / | / | .
COc1cccc(S(=O)(=O)Nc2ccc3c(c2)[C@@H]2C[C@H](CC(=O)NCc4ccc(Cl)cc4)O[C@@H](CO)[C@@H]2O3)c1 | / | / | . | / | / | 62
CO[C@@H]1CN(C)C(=O)c2cc(NS(=O)(=O)c3ccc(Cl)cc3)ccc2OC[C@H](C)N(C)C[C@@H]1C | / | / | . | / | / | .
CCNC(=O)Nc1ccc2c(c1)C(=O)N(C)[C@@H]1CC[C@H](CC(=O)Nc3ccccc3)O[C@H]1CO2 | / | / | . | / | / | .
COc1cccc(Nc2nc(C(C)N)cs2)n1 (centres undefined) | . | / | . | / | / | .
C[C@@H]1CN([C@@H](C)CO)C(=O)c2cc(NC(=O)c3ccncc3)ccc2O[C@@H](C)CCCCO[C@H]1CN(C)S(C)(=O)=O | / | / | . | / | / | .
O=C(Cc1ccccn1)N[C@H]1CC[C@H](CCn2cc(-c3ccccc3)nn2)O[C@@H]1CO | / | / | . | / | / | 78.8
O=C(N/N=C/c1cc(Cl)ccc1O)c1ccncc1 | . | . | . | . | . | 66.2
CCOC(=O)C1CCN(c2cc(=O)n(-c3ccc(OC)cc3)c(=O)[nH]2)CC1 | . | . | . | . | . | .
COc1ccc(S(=O)(=O)n2ccc(-c3ccc(OCCN(C)c4ccccn4)cc3)n2)cc1 | . | . | 75 | . | / | .
O=C(O)/C=C\C(=O)NCc1ccccc1 | . | . | . | . | / | .
SMILES | Glyco luc inh | Arr AP2 block | Env fusion inh | Rtt109 Vps75 | PfHsp90 yeast 2 | PAX8 inh HTS
C[C@H](CO)N1C[C@H](C)[C@H](CN(C)Cc2cccnc2)Oc2cc(C#CC3CCCCC3)ccc2S1(=O)=O | / | / | . | / | / | /
C[C@H]1c2cccc(O)c2C(O)=C2C(=O)[C@]3(O)C(O)=C(C(N)=O)C(=O)[C@@H](N(C)C)C3[C@@H](O)C21 (some centres undefined) | . | . | . | . | . | .
C[C@H](CO)N1C[C@H](C)[C@@H](CN(C)S(=O)(=O)c2ccc(Cl)cc2)Oc2ccc(NC(=O)NC3CCCCC3)cc2CC1=O | / | / | . | / | / | .
CC(NCC(O)COc1ccc2ccccc2c1)c1ccccc1 (centres undefined) | . | . | 65 | . | . | .
Cn1c(N)c(C(=O)COC(=O)CCC2CCCC2)c(=O)n(C)c1=O | . | . | . | . | . | .
CCOC(=O)C1CCCN(C(=O)c2ccc3c(=O)n(CCOC)c(=S)[nH]c3c2)C1 (centres undefined) | . | . | 66 | . | . | /
CCOC(=O)Cc1c(C)nc2c(-c3ccc(OC)cc3)c(C)nn2c1C | . | . | 64 | . | . | /
COc1cccc(-c2cnc3c(NC=O)cc(-c4ccc(OC)cc4OC)cn23)c1 | . | / | . | / | / | 99.0
Cc1ccc(-c2ccc(C3[C@H]4CNC[C@@H]3N4C(=O)NC(C)C)cc2)cc1 (some centres undefined) | / | / | / | / | / | .
COc1ccc(-c2cc3nc(C)n(N)c(=O)c3s2)cc1 | . | . | 84 | . | ? | 86
Cc1noc(C)c1S(=O)(=O)Nc1cccc2c1O[C@@H](CN(C)Cc1ccncc1)[C@@H](C)CN([C@H](C)CO)C2=O | / | / | . | / | / | /
O=C(Nc1ccc([N+](=O)[O-])cc1)C(=O)Nc1cccc(C(=O)O)c1 | . | . | 115.1 | . | . | 101.4
Cc1cccc(C)c1NS(=O)(=O)c1ccc(-c2cnc(C3CC3)o2)cc1 | . | . | . | . | . | 92
COc1cccc(S(=O)(=O)Nc2ccc3c(c2)[C@H]2C[C@@H](CC(=O)NCc4ccc(Cl)cc4)O[C@H](CO)[C@H]2O3)c1 | / | / | . | / | / | 63
O=C(C[C@H]1C[C@@H]2c3cc(NC(=O)C4CCOCC4)ccc3O[C@@H]2[C@H](CO)O1)NCc1cccnc1 | / | / | . | / | / | .
Cc1noc(C)c1S(=O)(=O)Nc1ccc2c(c1)C(=O)N([C@H](C)CO)C[C@H](C)[C@H](CN(C)Cc1ccc(C(=O)O)cc1)OCCCC[C@H](C)O2 | / | / | . | / | / | .
COCCCNC1=C(Cl)C(=O)c2ccccc2C1=O | . | . | . | . | . | .
C[C@@H]1CN([C@@H](C)CO)C(=O)Cc2cc(NC(=O)Cc3ccccc3)ccc2O[C@H]1CN(C)C(=O)Nc1ccc(F)cc1 | / | / | / | / | / | .
O=C(Nc1nccs1)c1ccccc1[N+](=O)[O-] | . | . | . | . | . | 63
